697 NFkB inh – lowers PMA/ionomycin-induced NF-kB signal in 697 B cells. hit rate 0.33% among 330,000. 697 B-cell NF-kB luciferase reporter, 16 h. inhibition, % at 4 µM. AID 435022; in the data active = inhibition above about 35%
CHOP inhibitor – blocks CHOP induction under ER stress; inhibition, % at 10 µM; AID 2732; CHO-K1 CHOP-promoter luciferase, tunicamycin-induced, 15-18 h; hit rate 3.8% among 220,000;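 active = compounds that reduced the stress-induced luciferase reporter signal by more than about 70% of percent inhibition, limit read from the data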
UPR CHOP act – activators of apoptotic arm of unfolded protein response (CHOP). activation, % at 10 µM. CHO-CHOP luciferase reporter, UPR activation, luminescence; percent of tunicamycin response over DMSO baseline. AID 449763. hit rate 0.34% among 330,000;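 active = at 10 µM dose, activation of 40% or more, normalized to positive control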
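System: CHO CHOP reporter cells. Amount: 500 cells per well. Buffer or medium: F12 medium, 10% FBS. Compound dosing: one dose, 10 µM in 0.5% DMSO. Incubation: 6 h compound exposure at 37 °C after overnight seeding. Technique: Steady-Glo luciferase luminescence. Benchmarks: tunicamycin and DMSO controls.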
XBP1 UPR activ – adaptive UPR (XBP1) activation | CHO-XBP1 luciferase reporter, IRE1-XBP1 UPR activation, luminescence; percent of tunicamycin response, DMSO as zero | activation, % at 20 µM | hit rate 0.33% among 330,000;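 active = versus positive control, 20 µM dose yields 30% or more activation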
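Material: CHO cell line with stable XBP1 luciferase reporter; schedule: 16-18 h cell attachment at 37 °C, then 6 h compound exposure; signal: glow luminescence from Steady-Glo reagent; medium: serum-containing F12 medium, 10% FBS; benchmarks: tunicamycin 10 µg/mL and vehicle-only wells; read-out: percent activation relative to tunicamycin reference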
Gli-Sufu antag – blocks Gli-Sufu signaling in a luciferase reporter; Sufu-KO-LIGHT fibroblasts, Gli luciferase reporter luminescence; inhibition, % at 5 µM; AID 588413; hit rate 0.74% among 340,000;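 active = inhibition above about 55%, limit read from the data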
Jurkat NFkB inh – lowers PMA/ionomycin-induced NF-kB signal in Jurkat cells; PMA/ionomycin-induced NF-kB luciferase reporter, luminescence; inhibition, % at 4 µM; hit rate 0.53% among 330,000; in the data active = inhibition above about 50%
Each line names hits and unclear results; the compound was inactive in the other large screens. Compounds with a hit are over-represented: about 3.9% of the library has one in this group of screens.

Cc1cc(C)nc(SCc2ccc(C(=O)NNC(=O)Nc3cccc(Cl)c3)cc2)n1	CHOP inhibitor 96.1 (no result: 697 NFkB inh, UPR CHOP act, XBP1 UPR activ, Jurkat NFkB inh)
Cn1c(N)c(C(=O)CSc2nnc3n2CCCCC3)c(=O)n(C)c1=O	none (no result: CHOP inhibitor)
O=C(CCc1ccc(O)cc1)c1c(O)cc(O)cc1O	none
Cc1c(N=C2N=C(NC(=O)Nc3ccc(Cl)cc3)c3ccccc32)c(=O)n(-c2ccccc2)n1C	CHOP inhibitor 92
CCOC(=O)C1CCN(C(=O)C2CCN(S(=O)(=O)c3cccc4nsnc34)CC2)CC1	none (no result: CHOP inhibitor)
CCc1cc(C(=O)OCC(=O)N2CCC(c3ccccc3)=N2)sc1C	none (no result: CHOP inhibitor)
CCCCn1c(N)c(N(CC(C)C)C(=O)c2ccc(OCC3CCCO3)cc2)c(=O)[nH]c1=O (centres undefined)	none (no result: CHOP inhibitor)
Cc1ccc(C)c(N(CC(=O)N/N=C/c2ccc(-c3ccc([N+](=O)[O-])cc3)o2)S(=O)(=O)c2ccccc2)c1	CHOP inhibitor 82
CCCSc1nc2c(cnn2-c2ccc(F)cc2)c(=O)[nH]1	CHOP inhibitor 79
CN(C)CCCN(C(=O)c1ccc2c(c1)CCCC2)c1nc2ccc(Cl)cc2s1	CHOP inhibitor 90
COc1cc(S(=O)(=O)NCCN2CCOCC2)c(OC)cc1Cl	CHOP inhibitor 78
O=S(=O)(Nc1ccc(Cl)cc1)c1ccc(N2CCOCC2)c(NC(=S)NCCN2CCOCC2)c1	CHOP inhibitor 81
C=CC(n1cncn1)C(O)(c1ccccc1)c1ccccc1 (centres undefined)	none (no result: CHOP inhibitor)
CCn1c(Cn2nnc(-c3ccccc3)n2)nnc1SCC(=O)Nc1ccccc1	CHOP inhibitor 88
CCc1ccc(-c2nc(C(N)=O)c3[nH]c(=O)n(-c4ccccc4OC)c3n2)cc1	CHOP inhibitor 72
COc1ccccc1C(=O)NC(=O)COC(=O)C1CC2CCCC(C1)C2=O (centres undefined)	none (no result: CHOP inhibitor)
Cc1ccc(NC(NC(=O)c2cccs2)C(Cl)(Cl)Cl)cc1C (centres undefined)	CHOP inhibitor 80
CC(C)(C)OC(=O)C(Cc1ccc(OC(C)(C)C)cc1)NC(=O)CNC(=O)OCc1ccccc1 (centres undefined)	CHOP inhibitor 74
CCOC(=O)Cn1c(=O)cc(C)c2ccccc21	none
Cc1ccc(C(=O)NCCCNC(=O)c2ccco2)cc1C	none (no result: CHOP inhibitor)
N.N.N.N.N.N.N.N.N.N.N.N.N.N.O.O.[Cl-].[Cl-].[Cl-].[Cl-].[Cl-].[Cl-].[Ru+4].[Ru+5].[Ru+5]	none (no result: 697 NFkB inh, UPR CHOP act, XBP1 UPR activ, Gli-Sufu antag, Jurkat NFkB inh)
CN(C(=O)c1ccco1)c1nc(-c2ccccc2)cs1	none (no result: CHOP inhibitor)
COCCn1c(=NC(=O)c2sc3ccccc3c2Cl)sc2cc(S(N)(=O)=O)ccc21	CHOP inhibitor 75
Cc1ccc(NC(=O)c2cc(S(=O)(=O)NCCc3ccccc3)ccc2F)cc1Cl	CHOP inhibitor 84
CC1(C)Cc2c(cnn2-c2ccc(F)cc2)C(NC(=O)CCN2CCCC2=O)C1 (centres undefined)	none (no result: CHOP inhibitor)
CCCNC(=O)C(Cc1cccc(C#N)c1)NC(=O)c1cccc([N+](=O)[O-])c1 (centres undefined)	none (no result: CHOP inhibitor)
O=C(Nc1cccc(C(F)(F)F)c1)c1ccc(Cn2cc(Br)cn2)o1	none
Cc1c(C)n2c(SCC(=O)Nc3cccc4ccccc34)nnc2[nH]c1=O	none (no result: CHOP inhibitor)
CC(=O)OC1COC(OC2C(O)C(C)OC(OC3C(OC4CCC5(C)C(CCC6(C)C5CC=C5C7CC(C)(C)CCC7(C(=O)O)CCC56C)C4(C)CO)OCC(O)C3O)C2O)C(O)C1OC(C)=O (centres undefined)	CHOP inhibitor 92 (no result: Gli-Sufu antag)
COc1cc(C(=O)Nc2ccn(C)n2)ccc1OC(F)F	none (no result: CHOP inhibitor)
O=C(c1ccc2c3n(nc2c1)-c1ccc(Cl)cc1CO3)N1CCCCC1	none
Cc1ccc(Cn2c(NCCc3ccccc3)nc3c2c(=O)n(C)c(=O)n3C)cc1	CHOP inhibitor 79
O=C(C1CCCN1S(=O)(=O)c1ccc(Cl)cc1)N1CCOCC1 (centres undefined)	CHOP inhibitor 74
CN(CCNC(=O)c1c[nH]c2c1ccc1ccccc12)CCNC(=O)c1c[nH]c2c1ccc1ccccc12	none (no result: 697 NFkB inh, CHOP inhibitor, UPR CHOP act, XBP1 UPR activ, Jurkat NFkB inh)
O=C(NCC1CCOCC1)c1ccc2nc(Cc3cccc(Cl)c3)oc2c1	none (no result: CHOP inhibitor)
COc1ccc(Nc2nc(Cl)nc(N3CCN(c4ccc(OC)cc4)CC3)n2)cc1	CHOP inhibitor 93 (no result: Gli-Sufu antag)
O=C(COC(=O)c1ccccc1Br)Nc1ccc2[nH]c(=O)[nH]c2c1	none (no result: CHOP inhibitor)
COc1ccc(C2(C)NC(=O)N(CC(=O)Nc3ccc(-c4nc5ccc(C)cc5s4)cc3)C2=O)cc1 (centres undefined)	CHOP inhibitor 71
CCC(C)N1C(=O)S/C(=C/c2ccc(N3CCOCC3)cc2C)C1=O (centres undefined)	none
N#C/C(=C\C=C\c1ccccc1)C(=O)Nc1ccccc1	CHOP inhibitor 73
CC(C)CC(NC(=O)C(CC(C)C)NC(=O)C(Cc1ccc(OCc2ccccc2)cc1)NC(=O)OC(C)(C)C)C(N)=O (centres undefined)	CHOP inhibitor 94
Clc1ccc(-c2nnc(CSc3nnc(-c4cccs4)o3)o2)cc1	CHOP inhibitor 70
CCC(=O)NC(c1cc(Cl)c2cccnc2c1O)C(C)C (centres undefined)	none (no result: CHOP inhibitor)
CC(C)C(OC(=O)Cn1nnc2ccccc21)C(=O)NC1CCCC1 (centres undefined)	none (no result: CHOP inhibitor)
Cc1cc(-c2ccccc2)c2c(n1)sc1c(O)cc(=O)[nH]c12	none
CCCCCCCc1nc2c(=O)n(C)c3ccccc3c2o1	CHOP inhibitor 89
Cc1ccccc1Cn1c(C)nc2ccc([N+](=O)[O-])cc2c1=O	none (no result: CHOP inhibitor)
CC(/C=N/NC(=O)Cn1nccc1C)=C\c1ccc(C(C)C)cc1	CHOP inhibitor 76
CCn1c(NC(=O)Nc2cccc(C)c2C)cc2sccc21	CHOP inhibitor 90
O=C(NCc1cc(C(F)(F)F)ccc1Cl)c1cccc2c1C(=O)c1ccc(-c3ccc(OC(F)(F)F)cc3)cc1S2(=O)=O	UPR CHOP act 91, XBP1 UPR activ 162 (no result: CHOP inhibitor, Gli-Sufu antag)
Cc1ccc(-c2csc(/C=C3\SC(C)C(=O)N3CC(=O)Nc3ccccc3F)n2)cc1 (centres undefined)	CHOP inhibitor 92.6
O=C(NC12CC3CC(CC(C3)C1)C2)c1ccc(-c2cccc(Cl)c2)o1	none
Cc1ccc2c(c1)N=C(c1ccc(F)cc1)CO2	CHOP inhibitor 78
O=C(NCCc1ccccc1)C(c1cccs1)N(C(=O)CCl)c1ccc(Cl)cc1 (centres undefined)	CHOP inhibitor 111, Gli-Sufu antag 95
CCOc1ccc2nc(SCC(=O)NC(=O)NCc3ccco3)sc2c1	CHOP inhibitor 75 (no result: Gli-Sufu antag)
CCOc1ccc2c(c1)OC(c1ccccc1)(C(F)(F)F)NC2=O (centres undefined)	none
O=C(Cc1ccc(S(=O)(=O)N2CCOCC2)s1)N1CCN(S(=O)(=O)c2cccc(Cl)c2)CC1	none (no result: CHOP inhibitor)
CCc1ccccc1N(CC)C(=O)CCc1nc(-c2ccc(C)cc2)no1	none
COc1ccc(-c2cc3ncnc(Cl)c3s2)cc1	none (no result: CHOP inhibitor)
O=C(Nc1ccc(-c2cccc(F)c2)cc1)C1CCCN(Cc2ccccn2)C1 (centres undefined)	none (no result: CHOP inhibitor)
Cn1c(-c2ccccn2)[n+](C)c2ccccc21	none
